# Source: paper PMC4783179 (The Journal of comparative neurology, 2015)
# Like-named read-outs stand apart in the source and are kept apart here. Marks after values point to notes of the source that are not given here.
# What was measured:
# 5-HT1A receptors [1] = settings: cited from earlier work
# adrenergic α1A = adrenergic α1A (Homo sapiens, UniProt P35348); assay: NIMH PDSP binding affinity, human cloned receptor
# [2] = target: serotonin 5-HT1A receptors; settings: rat brain homogenates labeled with 3H-WAY 100635; ref Saigal et al., 2013; cited from earlier work
# D5 = D5 (Homo sapiens, UniProt P21918); assay: NIMH PDSP binding affinity, human cloned receptor; settings: D1-like receptors
# Sequence of D5 (P21918 whole entry): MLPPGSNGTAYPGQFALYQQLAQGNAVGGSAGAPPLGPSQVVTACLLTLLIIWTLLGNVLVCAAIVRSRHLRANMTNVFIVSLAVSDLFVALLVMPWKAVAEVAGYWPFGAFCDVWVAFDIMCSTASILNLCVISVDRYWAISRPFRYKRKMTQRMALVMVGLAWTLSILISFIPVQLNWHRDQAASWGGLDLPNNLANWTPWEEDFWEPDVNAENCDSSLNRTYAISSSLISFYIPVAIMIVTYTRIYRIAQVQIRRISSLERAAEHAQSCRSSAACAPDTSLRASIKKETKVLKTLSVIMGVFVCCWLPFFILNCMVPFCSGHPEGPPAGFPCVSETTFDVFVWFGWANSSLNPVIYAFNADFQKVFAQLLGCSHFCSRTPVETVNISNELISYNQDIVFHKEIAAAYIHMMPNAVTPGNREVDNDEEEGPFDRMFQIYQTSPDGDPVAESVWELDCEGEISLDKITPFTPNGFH
# 5-HT1A receptors [3] = target: T1, 5-HT1A receptors (Mus musculus, UniProt Q64264); settings: cited from earlier work; for Brain Uptake: initial, 1–2 min post-injection
# T1 sequence (Q64264 1-421): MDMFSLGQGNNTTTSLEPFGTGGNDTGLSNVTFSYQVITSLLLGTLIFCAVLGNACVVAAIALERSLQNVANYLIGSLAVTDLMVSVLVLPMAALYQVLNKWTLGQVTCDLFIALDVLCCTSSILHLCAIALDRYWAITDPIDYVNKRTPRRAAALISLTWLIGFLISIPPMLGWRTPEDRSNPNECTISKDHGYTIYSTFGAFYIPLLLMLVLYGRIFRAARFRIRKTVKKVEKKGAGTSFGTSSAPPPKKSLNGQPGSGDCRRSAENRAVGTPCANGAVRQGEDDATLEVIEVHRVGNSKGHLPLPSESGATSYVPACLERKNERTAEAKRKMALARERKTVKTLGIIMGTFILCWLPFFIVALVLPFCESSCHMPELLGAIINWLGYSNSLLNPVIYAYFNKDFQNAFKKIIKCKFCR
# [4] = system: all other human-cloned receptor subtypes tested; assay: NIMH PDSP screening of the remaining panel; assay type: binding
# 5-HT1A receptors [5] = target: T1, 5-HT1A receptors; assay: In vitro autoradiography of 18F-Mefway, mouse brain slices; assay type: binding
# Method in brief: (§1)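 Horizontal 10 µm slices covering hippocampus, frontal cortex, dorsal raphe and cerebellum. Sources: frozen brains of male BALB/c mice (25 g) or male Sprague-Dawley rats (250–300 g). Preincubated in 50 mM Tris-HCl pH 7.4 for 10 min at room temperature, then 37–185 kBq/mL tracer at 37 °C for 1 h. […] Washed, then phosphor screen for 24 h. Regional DLU/mm² expressed as ratios to cerebellum as reference.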
# 5-HT1A receptors [6] = target: T2, 5-HT1A receptors (Rattus norvegicus, UniProt P19327); assay: In vitro autoradiography of 18F-Mefway, rat brain slices; assay type: binding
# T2 sequence (P19327 1-422): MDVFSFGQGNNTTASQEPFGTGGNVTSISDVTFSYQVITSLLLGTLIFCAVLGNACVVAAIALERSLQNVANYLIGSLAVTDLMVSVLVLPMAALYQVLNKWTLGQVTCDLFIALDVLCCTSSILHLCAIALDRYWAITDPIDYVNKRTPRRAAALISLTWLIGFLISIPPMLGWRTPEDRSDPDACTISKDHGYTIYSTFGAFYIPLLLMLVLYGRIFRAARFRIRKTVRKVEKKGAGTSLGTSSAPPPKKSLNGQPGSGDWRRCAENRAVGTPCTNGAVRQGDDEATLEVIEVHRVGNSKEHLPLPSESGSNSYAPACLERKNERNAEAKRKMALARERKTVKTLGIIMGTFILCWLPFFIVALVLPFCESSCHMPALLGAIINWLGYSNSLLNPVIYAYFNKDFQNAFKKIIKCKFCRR
# Method in brief: as §1
# 5-HT2B = 5-HT2B (Homo sapiens, UniProt P41595); assay: NIMH PDSP binding affinity, human cloned receptor
# Sequence of 5-HT2B (P41595 whole entry): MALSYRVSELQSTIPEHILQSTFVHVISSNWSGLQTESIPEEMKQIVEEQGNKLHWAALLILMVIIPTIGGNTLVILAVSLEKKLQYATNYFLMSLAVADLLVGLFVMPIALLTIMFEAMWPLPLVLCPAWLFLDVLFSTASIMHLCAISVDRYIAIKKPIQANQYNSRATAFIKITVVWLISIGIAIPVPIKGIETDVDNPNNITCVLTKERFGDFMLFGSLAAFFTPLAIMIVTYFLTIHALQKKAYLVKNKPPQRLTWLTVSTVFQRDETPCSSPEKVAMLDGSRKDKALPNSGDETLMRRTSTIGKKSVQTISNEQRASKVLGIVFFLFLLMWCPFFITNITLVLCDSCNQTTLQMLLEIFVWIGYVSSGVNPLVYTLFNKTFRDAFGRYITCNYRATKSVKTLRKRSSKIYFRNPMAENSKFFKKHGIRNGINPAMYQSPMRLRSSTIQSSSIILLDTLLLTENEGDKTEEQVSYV
# dopamine D4 = dopamine D4 (Homo sapiens, UniProt P21917); assay: NIMH PDSP binding affinity, human cloned receptor
# Sequence of dopamine D4 (P21917 whole entry): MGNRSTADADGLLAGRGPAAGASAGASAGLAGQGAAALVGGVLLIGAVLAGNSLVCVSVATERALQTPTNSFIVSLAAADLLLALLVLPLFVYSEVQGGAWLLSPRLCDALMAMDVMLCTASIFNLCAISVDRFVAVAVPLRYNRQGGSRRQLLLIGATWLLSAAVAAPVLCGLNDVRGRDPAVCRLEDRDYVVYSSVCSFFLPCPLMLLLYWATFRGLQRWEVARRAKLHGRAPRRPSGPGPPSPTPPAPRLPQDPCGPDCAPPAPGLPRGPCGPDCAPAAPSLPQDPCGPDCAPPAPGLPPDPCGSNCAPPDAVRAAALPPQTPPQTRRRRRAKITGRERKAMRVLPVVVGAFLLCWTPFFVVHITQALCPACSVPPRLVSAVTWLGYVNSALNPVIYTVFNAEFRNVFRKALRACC
# 5-HT1A receptors [7] = target: T2, 5-HT1A receptors; settings: 90 mins post-injection, cited from earlier work
# adrenergic α1D = adrenergic α1D (Homo sapiens, UniProt P25100); assay: NIMH PDSP binding affinity, human cloned receptor
# Sequence of adrenergic α1D (P25100 whole entry): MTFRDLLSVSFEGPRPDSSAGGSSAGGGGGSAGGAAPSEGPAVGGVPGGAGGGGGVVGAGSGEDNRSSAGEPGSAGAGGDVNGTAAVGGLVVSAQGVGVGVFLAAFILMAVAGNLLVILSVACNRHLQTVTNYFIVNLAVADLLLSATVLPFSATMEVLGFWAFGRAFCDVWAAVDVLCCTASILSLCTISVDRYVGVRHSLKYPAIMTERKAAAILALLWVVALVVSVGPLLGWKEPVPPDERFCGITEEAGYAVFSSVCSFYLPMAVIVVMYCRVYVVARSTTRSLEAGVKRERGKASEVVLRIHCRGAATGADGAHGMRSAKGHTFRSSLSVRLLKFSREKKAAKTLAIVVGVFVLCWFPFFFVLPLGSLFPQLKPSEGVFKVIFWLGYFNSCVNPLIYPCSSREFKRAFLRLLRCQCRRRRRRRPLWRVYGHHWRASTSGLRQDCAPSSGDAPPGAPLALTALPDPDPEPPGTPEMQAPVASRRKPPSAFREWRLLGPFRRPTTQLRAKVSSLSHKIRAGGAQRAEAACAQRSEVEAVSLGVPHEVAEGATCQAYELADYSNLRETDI
# 5-HT1A receptors [8] = target: T3, 5-HT1A receptors (Homo sapiens, UniProt P08908); assay: In vitro autoradiography of 18F-Mefway, human postmortem hippocampus sections; assay type: binding
# T3 sequence (P08908 1-422): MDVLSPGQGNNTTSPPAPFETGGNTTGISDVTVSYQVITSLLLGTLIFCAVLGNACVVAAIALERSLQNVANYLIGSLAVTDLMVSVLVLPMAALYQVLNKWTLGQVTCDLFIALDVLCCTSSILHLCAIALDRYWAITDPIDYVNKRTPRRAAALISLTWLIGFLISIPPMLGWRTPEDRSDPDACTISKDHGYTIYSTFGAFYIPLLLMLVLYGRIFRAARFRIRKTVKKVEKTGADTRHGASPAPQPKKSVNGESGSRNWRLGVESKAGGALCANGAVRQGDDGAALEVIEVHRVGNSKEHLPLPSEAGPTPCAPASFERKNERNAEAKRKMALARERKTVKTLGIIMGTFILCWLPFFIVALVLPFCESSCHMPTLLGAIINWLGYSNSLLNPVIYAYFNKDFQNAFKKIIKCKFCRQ
# Method in brief: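 Dog tissue: unfixed beagle brain (4.5–15.4 yr), stored at −80 °C, cut as 10 µm hemi-coronal slices with hippocampus and cortex. Human tissue: postmortem hippocampus (PMI 3.8–5.8 h), cut at 7 µm. Slices preincubated in 50 mM Tris-HCl pH 7.4 for 10 min at room temperature, then incubated with 37–185 kBq/mL tracer at 37 °C for 1 h. […] Two 1-min ice-cold buffer washes, then 24 h phosphor-screen exposure. Binding read as DLU/mm².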
# [9] = [5-HT1A affinity/other receptor affinity]×100, 5-HT1A 0.6 or 2.2 nM for WAY-100635, 0.9 nM for Mefway
# [10] = ref Saigal et al., 2013, listed as 18F-Mefway
# Sequence of adrenergic α1A (P35348 whole entry): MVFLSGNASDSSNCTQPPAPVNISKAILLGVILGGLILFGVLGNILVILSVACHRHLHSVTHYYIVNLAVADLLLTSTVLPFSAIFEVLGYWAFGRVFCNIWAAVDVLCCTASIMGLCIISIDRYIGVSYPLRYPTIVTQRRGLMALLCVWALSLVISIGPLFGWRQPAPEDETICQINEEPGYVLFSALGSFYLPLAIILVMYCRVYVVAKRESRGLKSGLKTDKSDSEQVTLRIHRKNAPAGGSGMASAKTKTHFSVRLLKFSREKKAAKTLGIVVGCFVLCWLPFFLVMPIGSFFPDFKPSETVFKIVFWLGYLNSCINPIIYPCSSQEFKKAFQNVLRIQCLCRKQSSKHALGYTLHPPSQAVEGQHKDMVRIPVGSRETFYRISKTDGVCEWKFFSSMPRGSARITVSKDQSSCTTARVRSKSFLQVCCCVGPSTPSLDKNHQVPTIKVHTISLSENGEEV
smiles,measurement,setting,value
COc1ccccc1N1CCN(CCN(C(=O)C2CCC(CF)CC2)c2ccccn2)CC1 (stereo not drawn) [Mefway],Raphe ratio with respect to cerebellum,"5-HT1A receptors [1]; monkey, higher resolution P4 scanner, ref Wooten et al., 2011b",greater than 3
same,HP/CB PET ratio,"5-HT1A receptors [1]; monkey, 90 mins post-injection, ref Saigal et al., 2006, Wooten et al., 2011b",10 ^f
same,Raphe BPND,"5-HT1A receptors [1]; monkey, ref Wooten et al., 2011b",greater than 3
same,Raphe ratio with respect to cerebellum,"5-HT1A receptors [1]; monkeys, EXACT HR+ PET scanner, ref Saigal et al., 2006",approximately 2
same,Raphe to cerebellum ratio,"5-HT1A receptors [1]; monkeys, scanner not stated (abstract)",approximately 3
same,"% human 5HT1A Selectivity, α1A",adrenergic α1A; [9],1.29%
same,Ki,"adrenergic α1A; read-out: Binding affinity, Ki, α1A, human cloned receptor, PDSP",70 nM
same,"Binding affinity, Ki, 5-HT1A, rat brain homogenates",[2],subnanomolar affinity
same,"Affinity, D5 subtype",D5,very poor affinities
same,HP/CB PET ratio,"5-HT1A receptors [3]; 90 mins post-injection, may be underestimated, ref Saigal et al., 2013",3 ^g
same,Brain Uptake,5-HT1A receptors [3]; [10],5 %ID/cc
same,Brain Uptake,"5-HT1A receptors [3]; ref Saigal et al., 2013",5 ^g %ID/cc
same,"Affinity, other adrenergic receptor subtypes",[4]; adrenergic subtypes other than α1A and α1D,poor affinities
same,"Affinity, all other receptor subtypes tested in section 2.3","[4]; at 10 μM concentration, significant = > 50% inhibition",did not exhibit significant affinity
same,"Affinity, other serotonin receptor subtypes","[4]; serotonin subtypes other than 5-HT1A, 5-HT7, 5-HT2B",did not show significant affinities
same,Binding displaced in hippocampus and cortex,"5-HT1A receptors [5]; in the presence of 10 μM of WAY-100635, mouse (all the species)",> 95%
same,"Ratio in cortical regions, autoradiography",5-HT1A receptors [5]; mice,> 10
same,"Ratio of hippocampus to cerebellum, autoradiography","5-HT1A receptors [5]; mice, brain slices incubated for one hr",25
same,"Ratio of raphe to cerebellum, autoradiography","5-HT1A receptors [5]; mice, horizontal sections",22
same,Binding displaced in hippocampus and cortex,"5-HT1A receptors [6]; in the presence of 10 μM of WAY-100635, rat (all the species)",> 95%
same,"Ratio in cortical regions, autoradiography",5-HT1A receptors [6]; rats,> 10
same,"Ratio of hippocampus to cerebellum, autoradiography","5-HT1A receptors [6]; rats, brain slices incubated for one hr",30
same,"Ratio of raphe to cerebellum, autoradiography","5-HT1A receptors [6]; rats, horizontal sections",23
same,"% human 5HT1A Selectivity, 5-HT2B",5-HT2B; [9],0.35%
same,Ki,"5-HT2B; read-out: Binding affinity, Ki, 5-HT2B, human cloned receptor, PDSP",260 nM
same,"% human 5HT1A Selectivity, D4",dopamine D4; [9],0.71%
same,Ki,"dopamine D4; read-out: Binding affinity, Ki, D4, human cloned receptor, PDSP",126 nM
same,HP/CB PET ratio,5-HT1A receptors [7]; [10],10
same,HP/CB PET ratio,"5-HT1A receptors [7]; ref Saigal et al., 2013",10 ^g
same,"% human 5HT1A Selectivity, α1D",adrenergic α1D; [9],1.58%
same,Ki,"adrenergic α1D; read-out: Binding affinity, Ki, α1D, human cloned receptor, PDSP",57 nM
same,"Ratio of hippocampus versus white matter, autoradiography",5-HT1A receptors [8]; human hippocampus sections,13
same,Binding displaced in hippocampus and cortex,"5-HT1A receptors [8]; in the presence of 10 μM of WAY-100635, human (all the species)",> 95%
